Reference: ChEMBL document CHEMBL4308829, “Design and Synthesis of Novel Positive Allosteric Modulators of α7 Nicotinic Acetylcholine Receptors with the Ability To Rescue Auditory Gating Deficit in Mice” (J Med Chem, 2018)
The source made the active and inactive calls. Unless noted, the calls are words filed in the database; no cut-off is given here.

Assays:
[1] = Ratio of drug level in C57BL/6J mouse brain to plasma at 1 mg/kg, ip after 0.5 hrs by LC-MS/MS analysis; type: ADME, organism-based; settings: read-out: BPR
Outline: (§1)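 C57BL/6J mice given 1 mg/kg i.p. from a 0.4 mg/mL solution in 10% DMSO/50% PEG400/40% SBECD. Plasma and brain taken at 0.5, 2 and 8 h. Samples mixed with internal standard in methanol/acetonitrile (1:1), centrifuged and diluted 10x in methanol:water with 0.1% FA, then measured by HPLC-MS-MS. n = 3; ratio is brain over plasma concentration.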

[2] = Tmax in rat at 60 mg/kg, po by LC-MS/MS analysis; type: ADME, organism-based; settings: in vivo
Outline: (§2)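 Rat plasma stored at -20 °C, spiked with internal standard, protein-precipitated with methanol, centrifuged and filtered before LC-MS/MS. C18 column at 40 °C, acetonitrile/0.1% formic acid (80:20) isocratic at 0.5 mL/min. Positive ESI with MRM m/z 400.0->129.9. Parameters taken per rat by non-compartmental analysis, n = 3.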

[3] = target: GABA-A receptor; anion channel (Homo sapiens) (UniProt P14867+P47870+P18507+P28472+P48169+Q99928+Q9UN88+P34903+O00591+O14764+Q8N1C3+P18505+P78334+P47869+P31644+Q16445); experiment: Positive allosteric modulation of human GABA-A receptor expressed in Xenopus laevis oocytes assessed as increase in GABA-induced channel current 10 uM by two-electrode voltage clamp method; type: cell-based
[4] = AUClast in rat at 3 mg/kg, iv by LC-MS/MS analysis; type: ADME, organism-based; design: dose 3 mg/kg, time 0 - last, route intravenous; settings: in vivo; outline: as §2
[5] = MRT in rat at 60 mg/kg, po by LC-MS/MS analysis; type: ADME, organism-based; settings: in vivo; outline: as §2
[6] = Drug uptake in C57BL/6J mouse brain at 1 mg/kg, ip after 2 hrs by LC-MS/MS analysis; type: ADME, organism-based; settings: read-out: Drug uptake; outline: as §1
[7] = Ratio of drug level in C57BL/6J mouse brain to plasma at 1 mg/kg, ip after 2 hrs by LC-MS/MS analysis; type: ADME, organism-based; settings: read-out: BPR; outline: as §1
[8] = test system: Mus musculus; experiment: (§3) Anti-schizophrenic activity in C57BL/6J mouse assessed as protection against MK-801-induced auditory gating deficit by measuring prepulse inhibition impairment at 1 mg/kg, ip at 8 to 16 dB prepulse intensity (reference value: 11%); type: functional; design: scale not given: the % may be the effect or the level left
[9] = Apparent volume of distribution in rat at 3 mg/kg, iv by LC-MS/MS analysis; type: ADME, organism-based; settings: in vivo; outline: as §2
[10] = Ratio of drug level in C57BL/6J mouse brain to plasma at 1 mg/kg, ip after 8 hrs by LC-MS/MS analysis; type: ADME, organism-based; settings: read-out: BPR; outline: as §1
[11] = Plasma concentration in C57BL/6J mouse at 1 mg/kg, ip after 2 hrs by LC-MS/MS analysis; type: ADME, organism-based; outline: as §1
[12] = test system: Mus musculus; experiment: Anti-schizophrenic activity in C57BL/6J mouse assessed as protection against MK-801-induced auditory gating deficit by measuring prepulse inhibition impairment at 0.1 mg/kg, ip at 8 to 16 dB prepulse intensity (reference value: 11%); type: functional; design: scale not given: the % may be the effect or the level left
[13] = AUCinfinity in rat at 60 mg/kg, po by LC-MS/MS analysis; type: ADME, organism-based; design: dose 60 mg/kg, time infinity, route oral; settings: in vivo; outline: as §2
[14] = test system: Mus musculus; experiment: as §3, with “intensity pretreated for 30 mins followed by MK-801 treatment and measured after 30 mins” for “intensity”, “8.7%)” for “11%)”; type: functional; design: scale not given: the % may be the effect or the level left
[15] = target: Neuronal acetylcholine receptor; alpha4/beta2 (Rattus norvegicus) (UniProt P09483+P12390); experiment: Positive allosteric modulation of rat alpha4beta2 nAChR expressed in Xenopus laevis oocytes assessed as increase in acetylcholine-induced channel current at 10 uM at -90 mV holding potential by two-electrode voltage clamp method; type: cell-based
Outline: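 Rat α3β4 or α4β2 subunit cRNAs (~2 ng total, 1:1) injected into oocytes, which were kept at 16 °C in ND96. Two-electrode voltage clamp at -90 mV, 24-72 h post-injection, in Ringer's containing atropine at room temperature.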

[16] = target: T1, Neuronal acetylcholine receptor subunit alpha-7 (Homo sapiens, UniProt P36544); experiment: Agonist activity at human alpha7 nAChR expressed in Xenopus laevis oocytes assessed as induction of channel current at -90 mV holding potential by two-electrode voltage clamp method; type: cell-based
T1 sequence (P36544 whole entry): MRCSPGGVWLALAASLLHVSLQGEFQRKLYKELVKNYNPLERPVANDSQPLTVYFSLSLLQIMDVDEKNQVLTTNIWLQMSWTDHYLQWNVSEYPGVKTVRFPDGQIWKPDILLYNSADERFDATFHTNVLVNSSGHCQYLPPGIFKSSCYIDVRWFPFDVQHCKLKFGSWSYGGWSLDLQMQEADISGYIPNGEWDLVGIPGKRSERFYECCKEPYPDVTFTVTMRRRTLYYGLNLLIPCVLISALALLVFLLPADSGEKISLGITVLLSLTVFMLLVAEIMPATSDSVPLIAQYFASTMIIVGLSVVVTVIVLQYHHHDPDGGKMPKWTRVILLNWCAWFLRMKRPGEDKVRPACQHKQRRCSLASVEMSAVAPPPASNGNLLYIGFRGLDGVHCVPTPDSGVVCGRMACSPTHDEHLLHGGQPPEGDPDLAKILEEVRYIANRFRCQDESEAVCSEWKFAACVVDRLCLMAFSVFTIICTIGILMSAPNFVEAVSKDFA

[17] = Cmax in rat at 60 mg/kg, po by LC-MS/MS analysis; type: ADME, organism-based; design: dose 60 mg/kg, route oral; settings: in vivo; outline: as §2
[18] = target: T2, 5-hydroxytryptamine receptor 3A (Homo sapiens) (UniProt P46098); experiment: Positive allosteric modulation of human 5-HT3A receptor expressed in Xenopus laevis oocytes assessed as increase in 5-HT-induced channel current at 10 uM at -90 mV holding potential by two-electrode voltage clamp method; type: cell-based
T2 sequence (whole entry): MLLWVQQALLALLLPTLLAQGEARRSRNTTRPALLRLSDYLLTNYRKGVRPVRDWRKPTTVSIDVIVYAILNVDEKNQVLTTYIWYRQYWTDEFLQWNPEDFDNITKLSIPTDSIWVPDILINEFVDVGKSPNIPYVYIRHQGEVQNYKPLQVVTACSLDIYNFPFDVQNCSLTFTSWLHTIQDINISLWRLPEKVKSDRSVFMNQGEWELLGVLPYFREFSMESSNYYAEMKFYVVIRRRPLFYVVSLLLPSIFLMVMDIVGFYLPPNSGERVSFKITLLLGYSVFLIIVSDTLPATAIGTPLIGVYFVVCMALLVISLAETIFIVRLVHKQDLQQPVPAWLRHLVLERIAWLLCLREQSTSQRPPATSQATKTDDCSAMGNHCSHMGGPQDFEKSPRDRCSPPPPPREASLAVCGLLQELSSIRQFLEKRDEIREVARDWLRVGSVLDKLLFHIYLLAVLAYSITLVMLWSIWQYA

[19] = target: T1, Neuronal acetylcholine receptor subunit alpha-7; experiment: Positive allosteric modulation of human alpha7 nAChR expressed in Xenopus laevis oocytes assessed as increase in acetylcholine-induced channel current at -90 mV holding potential preincubated for 2 mins followed by co-application with acetylcholine for 10 secs by two-electrode voltage clamp method; type: cell-based
[20] = Half life in rat at 3 mg/kg, iv by LC-MS/MS analysis; type: ADME, organism-based; settings: in vivo; outline: as §2
[21] = Drug uptake in C57BL/6J mouse brain at 1 mg/kg, ip after 0.5 hrs by LC-MS/MS analysis; type: ADME, organism-based; settings: read-out: Drug uptake; outline: as §1
[22] = Plasma concentration in C57BL/6J mouse at 1 mg/kg, ip after 8 hrs by LC-MS/MS analysis; type: ADME, organism-based; outline: as §1
[23] = test system: Mus musculus; experiment: Anti-schizophrenic activity in ip dosed C57BL/6J mouse assessed as protection against MK-801-induced auditory gating deficit by measuring reduction in prepulse inhibition impairment at 8 to 16 dB prepulse intensity; type: functional, organism-based
[24] = AUCinfinity in rat at 3 mg/kg, iv by LC-MS/MS analysis; type: ADME, organism-based; design: dose 3 mg/kg, route intravenous, time infinity; settings: in vivo; outline: as §2
[25] = test system: Mus musculus; experiment: Anti-schizophrenic activity in C57BL/6J mouse assessed as protection against MK-801-induced auditory gating deficit by measuring prepulse inhibition impairment at 0.3 mg/kg, ip at 8 to 16 dB prepulse intensity (reference value: 11%); type: functional; design: scale not given: the % may be the effect or the level left
[26] = target: T1, Neuronal acetylcholine receptor subunit alpha-7; experiment: Positive allosteric modulation of human alpha7 nAChR expressed in Xenopus laevis oocytes assessed as increase in acetylcholine-induced channel current at 10 uM at -90 mV holding potential preincubated for 2 mins followed by acetylcholine addition in presence of alpha7 nAChR antagonist MLA by two-electrode voltage clamp method relative to control; type: cell-based

Cc1cccc(Cl)c1-n1cnc2nc(SCc3ccccc3)sc2c1=O
Kp at 0.5 h [1]: 2.5
Tmax [2]: 1.3 h
Activity [3]: inactive
AUC(0-t) [4]: 600 ng·h/mL
MRT [5]: 9.5 h
concentration at 2 h [6]: 26.3 ng/g
Kp at 2 h [7]: 2.7
Activity [8]: 28%
Vd [9]: 0.069 L/kg
Kp at 8 h [10]: 2.3
concentration at 2 h [11]: 9.8 ng/mL
Activity [12]: 22%
AUC(0-inf) [13]: 1100 ng·h/mL
Activity [14]: 30%
Activity [15]: inactive
Activity [16]: inactive
Cmax [17]: 200 ng/mL
Activity [18]: inactive
Activity [19]: Dose-dependent effect
half-life [20]: 10.8 h
concentration at 0.5 h [21]: 84.7 ng/g
concentration at 8 h [22]: 0.9 ng/mL
Activity [23]: Dose-dependent effect
AUC(0-inf) [24]: 680 ng·h/mL
Activity [25]: 26%
Activity [26]: inactive
